This passage reports folding enthalpy and Tm results from the array DNA melting data of Ke et al. (doi:10.1101/2024.01.08.574731).

A short description of series [1]: folding enthalpy; higher = less favourable; fluorescence melt of hairpins on a sequencing array, two-state fit. The settings on record: sodium 0.088 M. Summed up:
(§1)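 With Cy3 and quencher oligos annealed, library hairpins on a sequenced MiSeq flow cell were imaged for Cy3 fluorescence in 50 mM Na-HEPES pH 8.0, 25 mM NaCl, in 2.5 °C steps up to 60 °C. Melting temperature and folding enthalpy were derived from bootstrapped two-state fits of signals normalised to pre-quench Cy3 and to control constructs. Four replicates were combined by inverse variance, with fitted temperatures raised by 9.35 °C to match UV melts.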

Series [2] is described as follows: melting temperature; fluorescence melt of hairpins on a sequencing array, two-state fit, raised by 9.35 °C to match UV melts. The settings on record: sodium 0.088 M. In short, it runs like this:
as §1

For GTTTAAGCGAAAGCTAAC (((..(((....)))))), in series [1], the folding enthalpy was -11.8 kcal/mol. In addition, the Tm in series [2] stood at 32 °C.
GTTTAAGGAAACCTAAAC (((((.(....).))))): the folding enthalpy in series [1] was -9.26 kcal/mol. For the same sequence, the Tm in series [2] came to 24.8 °C.
GTTTACGCGAAAGCGAAC (((..(((....)))))): the folding enthalpy in series [1] was -9.1 kcal/mol. Moreover, in series [2], the Tm stood at 31.8 °C.
For GTTTACGGAAACGTGAAC (((.(((....))).))), the folding enthalpy in series [1] was -27.7 kcal/mol. The Tm in series [2] worked out at 46 °C.
As to GTTTAGACGAAAGTCAAC (((..(((....)))))), the folding enthalpy in series [1] was -9.97 kcal/mol. Moreover, in series [2], the Tm is 30.4 °C.
On to GTTTAGGGAAACCTAAAC (((((((....))))))), for which the folding enthalpy in series [1] is -39.9 kcal/mol. In addition, the Tm in series [2] is 52.7 °C.
With GTTTATGGAAACATAAGC (.(((((....))))).), in series [1], the folding enthalpy is -20.8 kcal/mol. Moreover, the Tm in series [2] is 33.7 °C.
For GTTTATGGAAACATAGAC ((.((((....)))).)), the folding enthalpy in series [1] was -23.7 kcal/mol. Moreover, the Tm in series [2] was 32.2 °C.
On to GTTTATGGAAACGTAAAC (((((.(....).))))), for which the folding enthalpy in series [1] was -30 kcal/mol. Further, the Tm in series [2] was 37.5 °C.
For GTTTCAACGAAAGTTAAC (((..(((....)))))) the same measures were -15.8 kcal/mol and 35.5 °C.
For the sequence GTTTCACGAAAGTGAAC (((.(((....)))))), the folding enthalpy in series [1] was -14.4 kcal/mol. Besides, in series [2], the Tm was determined as 49.4 °C.
For GTTTCCGAAAGGACAAAC ((((((....)))..))) the same measures were -9.58 kcal/mol and 26.1 °C.
Take GTTTCCGAAAGGACGAAC ((((((....)))..))): in series [1], the folding enthalpy is -9.15 kcal/mol. Further, in series [2], the Tm was 21.9 °C.
Take GTTTCCGAAAGGAGGAAC ((((((....)))..))): in series [1], the folding enthalpy was -9.8 kcal/mol. In series [2], the Tm came out at 27.4 °C.
As to GTTTCGCGAAAGCGAAC (((.(((....)))))), in series [1], the folding enthalpy was -10.4 kcal/mol. For the same sequence, the Tm in series [2] amounted to 53.9 °C.
On to GTTTCGCGAAAGCGGAAC (((.(((....))).))), for which the folding enthalpy in series [1] was -23.4 kcal/mol. The Tm in series [2] is 59.2 °C.
Consider GTTTCGGGAAACCGAAAC (((((((....))))))), for which, in series [1], the folding enthalpy was -40.2 kcal/mol. For the same sequence, in series [2], the Tm was found to be 62.5 °C.
With GTTTCGGGAAACTGAGAC ((.((.(....).)).)), the folding enthalpy in series [1] is -13.2 kcal/mol. Moreover, the Tm in series [2] was determined as 35.7 °C.
For GTTTCGGGAAACTGGAAC (((.(.(....).).))), the folding enthalpy in series [1] is -13.5 kcal/mol. For the same sequence, the Tm in series [2] worked out at 39.8 °C.
Consider GTTTCTCGAAAGAGAAC (((.(((....)))))), for which the folding enthalpy in series [1] is -17.1 kcal/mol. The Tm in series [2] was determined as 42.4 °C.
GTTTCTCGAAAGAGGAAC (((.(((....))).))): the folding enthalpy in series [1] was -34.7 kcal/mol. The Tm in series [2] is 49.1 °C.
On to GTTTCTGGAAACGGAAAC (((((.(....).))))), for which, in series [1], the folding enthalpy was -31.8 kcal/mol. Moreover, the Tm in series [2] is 45.5 °C.
As for GTTTGAACGAAAGTTAAC (((..(((....)))))), the folding enthalpy in series [1] is -12.3 kcal/mol. Also, in series [2], the Tm worked out at 24.4 °C.
For GTTTGAGGAAACTTAAGC (.((.((....)).)).) the same measures were -13.9 kcal/mol and 31.9 °C.
Regarding GTTTGCGAAAGCAGTAAC ((((((....)))..))), in series [1], the folding enthalpy was -12.9 kcal/mol. Moreover, the Tm in series [2] worked out at 30.6 °C.
GTTTGCGGAAACGCGAAC (((.(((....))).))): the folding enthalpy in series [1] is -35.7 kcal/mol. Moreover, the Tm in series [2] came to 56.9 °C.
GTTTGCGGAAACGTAAAC ((((.((....)).)))): the folding enthalpy in series [1] was -32.3 kcal/mol. Further, in series [2], the Tm is 48.6 °C.
Turning to GTTTGGAAACAAAC (((((....))))), the folding enthalpy in series [1] is -24.5 kcal/mol. The Tm in series [2] worked out at 45.6 °C.
In the case of GTTTGGCCGAAAGGCAAC (((..(((....)))))), in series [1], the folding enthalpy is -11.5 kcal/mol. Moreover, the Tm in series [2] was determined as 37.7 °C.
Regarding GTTTGGGAAACCAAAC ((((((....)))))), the folding enthalpy in series [1] was -39.5 kcal/mol. Also, the Tm in series [2] was 53.2 °C.
GTTTGGGGAAACCCGAAC (((.(((....))).))): the folding enthalpy in series [1] was -36.5 kcal/mol. In addition, the Tm in series [2] was determined as 49.3 °C.
For GTTTGTGAAAACAAAC ((((((....)))))) the same measures were -37.6 kcal/mol and 53.7 °C.
Consider GTTTGTGGAAACACAAGC (.(((((....))))).), for which the folding enthalpy in series [1] is -23.1 kcal/mol. Further, in series [2], the Tm is 45.1 °C.
Take GTTTGTGGAAACACGAAC (((.(((....))).))): the folding enthalpy in series [1] is -36 kcal/mol. Moreover, the Tm in series [2] came out at 49 °C.
In the case of GTTTTACCGAAAGGTAAC (((..(((....)))))), in series [1], the folding enthalpy was -12.3 kcal/mol. Further, in series [2], the Tm was determined as 33.6 °C.
For GTTTTACGAAAGTAGAAC (((.(((....))).))) the same measures were -29.2 kcal/mol and 41.2 °C.
With GTTTTAGGAAACTAAGAC ((.((((....)))).)), the folding enthalpy in series [1] is -15.7 kcal/mol. Besides, the Tm in series [2] worked out at 29 °C.
Taken in the same sequence, the figures for GTTTTCCGAAAGGATAAC (((.(((....))).))) were -28.4 kcal/mol and 44.9 °C.
For GTTTTCGGAAACGGAAAC ((((.((....)).)))) the same measures were -27.1 kcal/mol and 47.1 °C.
As to GTTTTGACGAAAGTCAAC (((..(((....)))))), the folding enthalpy in series [1] is -11.5 kcal/mol. Also, the Tm in series [2] was 34.6 °C.
In the case of GTTTTGCGAAAGCAGAAC (((.(((....))).))), the folding enthalpy in series [1] is -29.9 kcal/mol. The Tm in series [2] was 51.4 °C.
As for GTTTTGGGAAACCAGAAC (((.(((....))).))), in series [1], the folding enthalpy is -26.9 kcal/mol. Besides, the Tm in series [2] turned out to be 38.1 °C.
For GTTTTTGGAAACGAAAAC (((((.(....).))))) the same measures were -31.3 kcal/mol and 40.4 °C.
Taken in the same sequence, the figures for TACCCGAAAGGGTA (((((....))))) were -14.4 kcal/mol and 66.1 °C.
For TAGACGAAAGTCTA (((((....))))) the same measures were -15.3 kcal/mol and 50.9 °C.
Take TAGAGGAAACTCTA (((((....))))): the folding enthalpy in series [1] is -8.94 kcal/mol. Moreover, in series [2], the Tm turned out to be 32.1 °C.
Regarding TATACGAAAGTATA (((((....))))), the folding enthalpy in series [1] is -14.9 kcal/mol. Also, in series [2], the Tm is 42.1 °C.
Taken in the same sequence, the figures for TATCGGAAACGATA (((((....))))) were -17.8 kcal/mol and 43 °C.
Taken in the same sequence, the figures for TATGGGAAACCATA (((((....))))) were -14.9 kcal/mol and 37.2 °C.
For TCACAGAAATGTGA (((((....))))), in series [1], the folding enthalpy was -14.6 kcal/mol. Moreover, the Tm in series [2] came to 39.8 °C.
TCAGTGAAAACTGA (((((....))))): in series [1], the folding enthalpy is -16.9 kcal/mol. For the same sequence, in series [2], the Tm was found to be 42.6 °C.
Taken in the same sequence, the figures for TCATCGAAAGATGA (((((....))))) were -22.9 kcal/mol and 49.7 °C.
Taken in the same sequence, the figures for TCATGGAAACATGA (((((....))))) were -24.5 kcal/mol and 39.8 °C.
For TCCAGGAAACTGGA (((((....))))) the same measures were -22.8 kcal/mol and 46 °C.
TCCTGGAAACAGGA (((((....))))): the folding enthalpy in series [1] is -18.4 kcal/mol. Further, the Tm in series [2] turned out to be 45.5 °C.
For TCGTGGAAACACGA (((((....))))), the folding enthalpy in series [1] was -18.3 kcal/mol. The Tm in series [2] amounted to 53.7 °C.
Consider TCGTTGAAAAACGA (((((....))))), for which the folding enthalpy in series [1] is -20.3 kcal/mol. Moreover, the Tm in series [2] is 44.7 °C.
Take TCTCAGAAATGAGA (((((....))))): in series [1], the folding enthalpy was -12.2 kcal/mol. The Tm in series [2] was 31.1 °C.
For the sequence TCTGAGAAATCAGA (((((....))))), the folding enthalpy in series [1] is -11.1 kcal/mol. Further, the Tm in series [2] turned out to be 33.4 °C.
For the sequence TGAGTGAAAACTCA (((((....))))), the folding enthalpy in series [1] was -18.3 kcal/mol. The Tm in series [2] stood at 42.4 °C.
On to TGCGTGAAAACGCA (((((....))))), for which, in series [1], the folding enthalpy was -18.1 kcal/mol. Also, the Tm in series [2] is 66.2 °C.
For TGTCAGAAATGACA (((((....))))), in series [1], the folding enthalpy is -17.6 kcal/mol. Also, the Tm in series [2] was found to be 40.2 °C.
As for TGTCTGAAAAGACA (((((....))))), the folding enthalpy in series [1] was -20.4 kcal/mol. Besides, the Tm in series [2] is 47.2 °C.
As for TGTGAGAAATCACA (((((....))))), the folding enthalpy in series [1] was -18.3 kcal/mol. The Tm in series [2] is 38.9 °C.
For the sequence TGTGTGAAAACACA (((((....))))), in series [1], the folding enthalpy was -20 kcal/mol. In addition, the Tm in series [2] is 49 °C.
As to TGTTCGAAAGAACA (((((....))))), in series [1], the folding enthalpy was -17.1 kcal/mol. Also, the Tm in series [2] turned out to be 52.3 °C.
On to TTAGCGAAAGCTAA (((((....))))), for which the folding enthalpy in series [1] was -16.2 kcal/mol. Further, the Tm in series [2] is 51.2 °C.
On to TTCGTGAAAACGAA (((((....))))), for which the folding enthalpy in series [1] was -20.2 kcal/mol. Also, the Tm in series [2] came out at 46.4 °C.
With TTCTCGAAAGAGAA (((((....))))), in series [1], the folding enthalpy is -15.2 kcal/mol. The Tm in series [2] was determined as 49.1 °C.
For the sequence TTGGTGAAAACCAA (((((....))))), the folding enthalpy in series [1] is -15.8 kcal/mol. In addition, the Tm in series [2] came to 44.8 °C.
Take TTGTGGAAACACAA (((((....))))): the folding enthalpy in series [1] was -19.7 kcal/mol. Further, the Tm in series [2] was 40.4 °C.
Consider TTTGGGAAACCAAA (((((....))))), for which the folding enthalpy in series [1] was -13.6 kcal/mol. In addition, in series [2], the Tm was 38.2 °C.
